Measured values taken from ChEMBL document CHEMBL1765045, “Fine-tuning the selectivity of aldosterone synthase inhibitors: structure-activity and structure-selectivity insights from studies of heteroaryl substituted 1,2,5,6-tetrahydropyrrolo[3,2,1-ij]quinolin-4-one derivatives” (J Med Chem, 2011).

Columns and labels:
[1] = biological target: T1, Cytochrome P450 11B2, mitochondrial (Homo sapiens, UniProt P19099); assay: Inhibition of human CYP11B2 expressed in hamster V79 MZh cells assessed as conversion of [4-14C]-11-deoxycorticosterone substrate by HPTLC assay; assay type: cell-based
T1 sequence (P19099 whole entry): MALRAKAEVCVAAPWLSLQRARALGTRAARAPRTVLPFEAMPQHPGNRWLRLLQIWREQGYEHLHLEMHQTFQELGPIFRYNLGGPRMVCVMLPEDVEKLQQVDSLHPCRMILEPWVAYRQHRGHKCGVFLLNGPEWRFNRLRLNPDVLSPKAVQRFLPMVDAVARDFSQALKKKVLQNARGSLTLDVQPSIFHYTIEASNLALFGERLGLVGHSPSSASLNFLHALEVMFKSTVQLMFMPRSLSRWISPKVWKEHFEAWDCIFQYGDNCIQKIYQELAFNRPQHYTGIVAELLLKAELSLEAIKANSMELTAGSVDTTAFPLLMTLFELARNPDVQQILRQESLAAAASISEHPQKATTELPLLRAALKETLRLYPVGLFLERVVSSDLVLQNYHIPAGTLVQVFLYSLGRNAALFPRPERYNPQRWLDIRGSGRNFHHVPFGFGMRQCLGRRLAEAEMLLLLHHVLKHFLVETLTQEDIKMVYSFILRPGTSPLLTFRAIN
In short: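 Hamster V79 MZh fibroblasts expressing human CYP11B2 incubated with [4-14C]-11-deoxycorticosterone (100 nM) and inhibitor at ≥3 concentrations; reaction stopped with ethyl acetate, steroids extracted after shaking and centrifugation (10000g, 2 min). Substrate conversion read by HPTLC with phosphoimaging.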

[2] = biological target: T1, Cytochrome P450 11B2, mitochondrial; assay: Inhibition of human CYP11B2 expressed in hamster V79 MZh cells assessed as conversion of [4-14C]-11-deoxycorticosterone substrate at 500 nM by HPTLC assay; assay type: cell-based; details: V79MZh
In short: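 V79 MZh cells expressing human CYP11B2 given [4-14C]-11-deoxycorticosterone, 100 nM, with inhibitor at a single 500 nM concentration. Ethyl acetate extraction, then HPTLC/phosphoimager readout of conversion. Percent inhibition is the mean of at least three experiments.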

[3] = biological target: T2, Cytochrome P450 11B1, mitochondrial (Homo sapiens, UniProt P15538); assay: Inhibition of human CYP11B1 expressed in hamster V79 MZh cells assessed as conversion of [4-14C]-11-deoxycorticosterone substrate by HPTLC assay; assay type: cell-based
T2 sequence (P15538 whole entry): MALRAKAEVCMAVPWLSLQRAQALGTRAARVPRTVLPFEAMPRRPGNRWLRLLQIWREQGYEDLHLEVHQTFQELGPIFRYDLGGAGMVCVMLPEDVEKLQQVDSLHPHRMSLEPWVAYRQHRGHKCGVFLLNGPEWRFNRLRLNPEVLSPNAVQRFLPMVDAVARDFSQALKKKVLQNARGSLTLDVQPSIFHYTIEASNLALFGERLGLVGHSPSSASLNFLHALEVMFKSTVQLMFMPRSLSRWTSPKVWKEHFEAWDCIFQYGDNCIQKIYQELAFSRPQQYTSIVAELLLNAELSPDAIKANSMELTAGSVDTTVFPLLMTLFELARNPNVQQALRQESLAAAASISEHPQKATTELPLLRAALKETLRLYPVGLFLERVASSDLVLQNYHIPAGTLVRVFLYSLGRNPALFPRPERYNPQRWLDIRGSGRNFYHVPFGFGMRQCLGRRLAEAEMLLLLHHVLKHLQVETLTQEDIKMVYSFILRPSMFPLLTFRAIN
In short: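 V79 MZh hamster fibroblasts stably expressing human CYP11B1 or CYP11B2 incubated with [4-14C]-11-deoxycorticosterone, 100 nM, plus inhibitor at ≥3 concentrations. Reaction stopped with ethyl acetate, steroids extracted into the organic phase, and substrate conversion quantified by HPTLC with phosphoimaging. IC50 is the mean of at least three experiments.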

[4] = biological target: T3, CYP17 (Homo sapiens, UniProt P05093); assay: Inhibition of human CYP17 expressed in Escherichia coli using progesterone substrate at 2 uM; details: recombinant human CYP17 expressed in Escherichia coli, probe progesterone
T3 sequence (P05093 whole entry): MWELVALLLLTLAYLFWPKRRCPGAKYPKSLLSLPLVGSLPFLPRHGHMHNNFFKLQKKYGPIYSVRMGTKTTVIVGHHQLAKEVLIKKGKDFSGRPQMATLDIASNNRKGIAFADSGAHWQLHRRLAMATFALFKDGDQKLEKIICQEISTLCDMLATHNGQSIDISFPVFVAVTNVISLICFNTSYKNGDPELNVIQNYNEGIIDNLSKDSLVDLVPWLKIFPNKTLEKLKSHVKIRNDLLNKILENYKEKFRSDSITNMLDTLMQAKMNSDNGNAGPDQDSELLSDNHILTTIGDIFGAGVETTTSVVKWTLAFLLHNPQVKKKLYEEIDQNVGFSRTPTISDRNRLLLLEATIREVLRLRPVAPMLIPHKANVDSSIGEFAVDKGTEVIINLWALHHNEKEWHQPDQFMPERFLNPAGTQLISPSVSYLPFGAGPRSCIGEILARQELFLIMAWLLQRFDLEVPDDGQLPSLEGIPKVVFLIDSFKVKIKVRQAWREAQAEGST
In short: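 50000g sediment of E. coli homogenate recombinantly expressing human CYP17. Progesterone substrate at 25 μM, inhibitor tested at 2 μM.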

[5] = biological target: T4, CYP3A4 (Homo sapiens, UniProt P08684); assay: Inhibition of human CYP3A4 expressed in baculovirus-infected insect microsomes at 10 uM; assay type: ADME, Microsome
In short: (§1)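 Recombinant human CYP1A2, 2B6, 2C9, 2C19, 2D6 or 3A4 in baculovirus-infected insect microsomes (Supersomes), run per manufacturer's protocol. Inhibitor at 1 and 10 μM; percent inhibition is the mean of two experiments.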

[6] = biological target: T4, CYP3A4; assay: Inhibition of human CYP3A4 expressed in baculovirus-infected insect microsomes at 1 uM; assay type: ADME, Microsome; in short: as §1
[7] = biological target: T5, CYP2C19 (Homo sapiens, UniProt P33261); assay: Inhibition of human CYP2C19 expressed in baculovirus-infected insect microsomes at 10 uM; assay type: ADME, Microsome; in short: as §1
[8] = biological target: T5, CYP2C19; assay: Inhibition of human CYP2C19 expressed in baculovirus-infected insect microsomes at 1 uM; assay type: ADME, Microsome; in short: as §1
[9] = biological target: T6, CYP2C9 (Homo sapiens, UniProt P11712); assay: Inhibition of human CYP2C9 expressed in baculovirus-infected insect microsomes at 10 uM; assay type: ADME, Microsome; in short: as §1
[10] = biological target: T6, CYP2C9; assay: Inhibition of human CYP2C9 expressed in baculovirus-infected insect microsomes at 1 uM; assay type: ADME, Microsome; in short: as §1
[11] = biological target: T7, CYP1A2 (Homo sapiens, UniProt P05177); assay: Inhibition of human CYP1A2 expressed in baculovirus-infected insect microsomes at 10 uM; assay type: ADME, Microsome; in short: as §1
T7 sequence (P05177 whole entry): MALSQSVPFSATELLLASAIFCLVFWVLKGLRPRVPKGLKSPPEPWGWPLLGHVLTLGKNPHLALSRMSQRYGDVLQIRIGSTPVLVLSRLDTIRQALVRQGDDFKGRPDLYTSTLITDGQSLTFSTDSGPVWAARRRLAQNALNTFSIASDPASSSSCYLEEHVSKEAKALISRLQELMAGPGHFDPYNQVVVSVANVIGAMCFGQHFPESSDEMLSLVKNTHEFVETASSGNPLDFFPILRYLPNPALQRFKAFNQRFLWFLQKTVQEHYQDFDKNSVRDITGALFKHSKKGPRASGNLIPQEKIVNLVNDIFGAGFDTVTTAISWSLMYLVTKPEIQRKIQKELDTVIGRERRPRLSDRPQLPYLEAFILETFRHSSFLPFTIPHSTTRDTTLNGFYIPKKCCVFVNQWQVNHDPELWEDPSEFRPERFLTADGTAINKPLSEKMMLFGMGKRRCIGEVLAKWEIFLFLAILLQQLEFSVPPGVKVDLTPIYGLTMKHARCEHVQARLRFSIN

[12] = biological target: T7, CYP1A2; assay: Inhibition of human CYP1A2 expressed in baculovirus-infected insect microsomes at 1 uM; assay type: ADME, Microsome; in short: as §1
[13] = species: Homo sapiens; assay: Selectivity ratio of IC50 for human CYP11B1 to IC50 for human CYP11B2
In short: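 Ratio of IC50 values from V79 MZh cell assays for human CYP11B1 and CYP11B2, IC50 CYP11B1/IC50 CYP11B2. Both assays used [4-14C]-11-deoxycorticosterone, 100 nM, inhibitor at ≥3 concentrations and HPTLC/phosphoimager readout of conversion.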

T5 sequence (P33261 whole entry): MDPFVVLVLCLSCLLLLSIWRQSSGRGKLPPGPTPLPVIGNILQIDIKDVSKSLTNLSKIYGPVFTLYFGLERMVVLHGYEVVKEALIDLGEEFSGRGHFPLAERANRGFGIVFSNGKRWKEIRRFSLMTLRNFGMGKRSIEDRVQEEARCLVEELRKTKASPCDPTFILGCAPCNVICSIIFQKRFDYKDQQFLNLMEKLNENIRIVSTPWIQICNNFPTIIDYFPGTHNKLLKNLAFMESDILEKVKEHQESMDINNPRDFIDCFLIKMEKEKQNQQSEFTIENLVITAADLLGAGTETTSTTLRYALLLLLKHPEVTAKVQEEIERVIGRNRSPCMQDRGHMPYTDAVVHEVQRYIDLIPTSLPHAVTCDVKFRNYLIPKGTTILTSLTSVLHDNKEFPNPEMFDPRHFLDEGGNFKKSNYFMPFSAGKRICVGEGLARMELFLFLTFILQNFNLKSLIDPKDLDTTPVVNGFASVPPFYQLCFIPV
T4 sequence (P08684 whole entry): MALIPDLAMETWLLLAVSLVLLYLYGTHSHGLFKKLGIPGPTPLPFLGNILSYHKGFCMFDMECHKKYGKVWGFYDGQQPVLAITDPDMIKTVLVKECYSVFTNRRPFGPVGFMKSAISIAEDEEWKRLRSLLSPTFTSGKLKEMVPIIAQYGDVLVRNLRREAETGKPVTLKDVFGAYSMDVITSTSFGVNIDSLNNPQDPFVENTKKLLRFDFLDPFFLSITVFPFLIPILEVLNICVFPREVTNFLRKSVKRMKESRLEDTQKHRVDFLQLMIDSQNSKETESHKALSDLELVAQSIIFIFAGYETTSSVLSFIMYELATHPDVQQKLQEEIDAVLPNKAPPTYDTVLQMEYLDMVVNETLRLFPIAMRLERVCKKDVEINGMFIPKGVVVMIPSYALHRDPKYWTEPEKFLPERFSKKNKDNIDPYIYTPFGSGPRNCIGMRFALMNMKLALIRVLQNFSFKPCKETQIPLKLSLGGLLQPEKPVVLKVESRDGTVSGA
T6 sequence (P11712 whole entry): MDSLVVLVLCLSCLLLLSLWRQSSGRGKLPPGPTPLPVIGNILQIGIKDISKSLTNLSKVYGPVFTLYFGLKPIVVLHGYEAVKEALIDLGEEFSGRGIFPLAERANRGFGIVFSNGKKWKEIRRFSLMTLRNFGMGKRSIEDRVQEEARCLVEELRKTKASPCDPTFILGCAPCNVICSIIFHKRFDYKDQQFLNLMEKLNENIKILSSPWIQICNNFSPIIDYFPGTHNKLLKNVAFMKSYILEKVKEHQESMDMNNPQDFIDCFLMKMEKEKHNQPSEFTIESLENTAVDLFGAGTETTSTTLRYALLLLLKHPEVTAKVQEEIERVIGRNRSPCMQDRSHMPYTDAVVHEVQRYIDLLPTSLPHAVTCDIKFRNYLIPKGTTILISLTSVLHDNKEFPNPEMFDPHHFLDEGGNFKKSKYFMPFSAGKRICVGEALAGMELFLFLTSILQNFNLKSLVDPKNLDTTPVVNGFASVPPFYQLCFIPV

SMILES | IC50 [1] [nM] | inhibition at 0.5 µM [2] [%] | IC50 [3] [nM] | inhibition at 2 µM [4] [%] | inhibition at 10 µM [5] [%] | inhibition at 1 µM [6] [%] | inhibition at 10 µM [7] [%] | inhibition at 1 µM [8] [%] | inhibition at 10 µM [9] [%] | inhibition at 1 µM [10] [%] | inhibition at 10 µM [11] [%] | inhibition at 1 µM [12] [%] | Ratio IC50 [13]
O=C1CCc2cc(-c3cncc(C(F)(F)F)c3)cc3c2N1CC3 | 5.9 | 96 | 141 | – | – | – | – | – | – | – | – | – | –
O=C1CCc2cc(-c3ccncc3)cc3c2N1CC3 | – | 7 | – | – | – | – | – | – | – | – | – | – | –
S=C1CCc2cc(-c3cccnc3)cc3c2N1CC3 | 1.2 | 96 | 333 | 11 | – | – | – | – | – | – | – | – | –
CC(C)Oc1cncc(-c2cc3c4c(c2)CCN4C(=O)CC3)c1 | 2.2 | 96 | 103 | – | – | – | – | – | – | – | – | – | –
COc1cncc(-c2cc3c4c(c2)CCC(=O)N4CCC3)c1 | 0.9 | 95 | 545 | < 5 | 24 | 12 | 61 | 11 | 63 | 34 | 87 | 47 | –
O=C1CCc2cc(-c3cncc4ccccc34)cc3c2N1CCC3 | 0.2 | 95 | 34 | 5 | < 5 | < 5 | 96 | 67 | 97 | 73 | 63 | 24 | 170
O=C1CCc2cc(-c3cncc(-c4ccc(F)c(F)c4)c3)cc3c2N1CC3 | 2.3 | 89 | 496 | < 5 | – | – | – | – | – | – | – | – | –
O=C1CCc2cc(-c3cncc(-c4cc(F)cc(F)c4)c3)cc3c2N1CC3 | 18 | 81 | 1750 | – | – | – | – | – | – | – | – | – | –
COc1ccc(-c2cncc(-c3cc4c5c(c3)CCN5C(=O)CC4)c2)cc1 | 1.4 | 95 | 21 | – | – | – | – | – | – | – | – | – | –
O=C1CCc2cc(-c3cncc(O)c3)cc3c2N1CC3 | 4.3 | 94 | 2040 | – | – | – | – | – | – | – | – | – | –
O=C1CCc2cc(-c3cncc(F)c3)cc3c2N1CC3 | 4.4 | 97 | 1290 | < 5 | – | – | – | – | – | – | – | – | –
O=C1CCc2cc(-c3cncc(-c4cccc(OC(F)(F)F)c4)c3)cc3c2N1CC3 | 16 | 92 | 2060 | – | – | – | – | – | – | – | – | – | –
